Experimental data taken from EPA's CvTdb concentration-time database.
One block for each compound: values may come before it.

Tests used:
Rat [1] = assay: concentration in plasma after dosing; settings: dosed: Perfluorodecanoic acid, 2 mg/kg, iv, Male, F344
Rat [2] = assay: concentration in plasma after dosing; settings: dosed: Perfluorodecanoic acid, 2 mg/kg, iv, Male, F344; remark: listed apart in the source
Rat [3] = assay: concentration in plasma after dosing; settings: dosed: Perfluorodecanoic acid, 2 mg/kg, oral, Male, Harlan Sprague Dawley
Rat [4] = assay: concentration in plasma after dosing; settings: 0.5 h; dosed: Di-n-butyl phthalate; 50 mg/kg; oral; Male; Sprague-Dawley
Rat [5] = assay: concentration in plasma after dosing; settings: 6 h; dosed: Di-n-butyl phthalate; 50 mg/kg; oral; Male; Sprague-Dawley
Rat [6] = assay: concentration in plasma after dosing; settings: 40 min; dosed: Di-n-butyl phthalate; 50 mg/kg; oral; Male; Sprague-Dawley
Rat [7] = assay: concentration in plasma after dosing; settings: 40 min; dosed: dichloroacetic acid; 100 mg/kg; oral; Male; F344
Rat [8] = assay: concentration in plasma after dosing; settings: dosed: dichloroacetic acid, 40 mg/kg, oral, Female, Harlan Sprague Dawley
Rat [9] = assay: concentration in plasma after dosing; settings: dosed: dichloroacetic acid, 40 mg/kg, oral, Female, Harlan Sprague Dawley; remark: listed apart in the source
Rat [10] = assay: concentration in plasma after dosing; settings: 0.5 h; dosed: Wyeth-14643; 5.0 mg/kg; oral; Male; Sprague-Dawley
Rat [11] = assay: concentration in plasma after dosing; settings: dosed: Wyeth-14643, 2.0 mg/kg, oral, Male, Sprague-Dawley
Rat [12] = assay: concentration in plasma after dosing; settings: dosed: Wyeth-14643, 5.0 mg/kg, oral, Male, Sprague-Dawley
human = assay: concentration in blood after dosing; settings: dosed: trichloroethylene, 100 ppm, inhalation, duration: 6 hr, person
In short: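 A PubMed search, classifier screening and manual review identified published in vivo toxicokinetic studies, which together with two structured collections supplied concentration-versus-time and amount-versus-time points. Points were mostly digitised from plot screenshots with WebPlotDigitizer, otherwise copied from tables. Dose, route, subject details and medium were hand-curated from each paper, and sampling and analytical methods are those of the sources, often unreported.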

Rat [13] = assay: concentration in heart after dosing; settings: 40 min; dosed: Bis 2-Chloroethoxy Methane; 20 mg/kg; iv; Female; F344
Rat [14] = assay: concentration in heart after dosing; settings: 2 h; dosed: Bis 2-Chloroethoxy Methane; 20 mg/kg; iv; Female; F344
Rat [15] = assay: concentration in plasma after dosing; settings: 4 h; dosed: Bis 2-Chloroethoxy Methane; 20 mg/kg; iv; Male; F344
Rat [16] = assay: concentration in thymus after dosing; settings: 3 h; dosed: Bis 2-Chloroethoxy Methane; 20 mg/kg; iv; Female; F344
Rat [17] = assay: concentration in thymus after dosing; settings: 3 h; dosed: Bis 2-Chloroethoxy Methane; 20 mg/kg; iv; Female; F344; remark: listed apart in the source
Rat [18] = assay: concentration in plasma after dosing; settings: 4 h; dosed: Bis 2-Chloroethoxy Methane; 40 mg/kg; iv; Male; Harlan Sprague Dawley
Rat [19] = assay: concentration in thymus after dosing; settings: 40 min; dosed: Bis 2-Chloroethoxy Methane; 20 mg/kg; iv; Female; F344
Rat [20] = assay: concentration in liver after dosing; settings: 40 min; dosed: Bis 2-Chloroethoxy Methane; 20 mg/kg; iv; Male; F344
Rat [21] = assay: concentration in liver after dosing; settings: 0.5 h; dosed: Fluorotelomer alcohol 8+2; 80 mg/kg; oral; Female; Harlan Sprague Dawley
Rat [22] = assay: concentration in kidney after dosing; settings: 0.5 h; dosed: Fluorotelomer alcohol 8+2; 80 mg/kg; oral; Female; Harlan Sprague Dawley
Rat [23] = assay: concentration in plasma after dosing; settings: dosed: Fluorotelomer alcohol 8+2, 40 mg/kg, iv, Male, F344
Rat [24] = assay: concentration in heart after dosing; settings: 6.667 h; dosed: Thiodiglycolic Acid; 20 mg/kg; iv; Female; Harlan Sprague Dawley
Rat [25] = assay: concentration in heart after dosing; settings: 2 h; dosed: Thiodiglycolic Acid; 20 mg/kg; iv; Female; Harlan Sprague Dawley
Rat [26] = assay: concentration in liver after dosing; settings: 1 h; dosed: Thiodiglycolic Acid; 20 mg/kg; iv; Male; Harlan Sprague Dawley
Rat [27] = assay: concentration in liver after dosing; settings: 6.667 h; dosed: Thiodiglycolic Acid; 20 mg/kg; iv; Female; Harlan Sprague Dawley
Rat [28] = assay: concentration in liver after dosing; settings: 10 min; dosed: Thiodiglycolic Acid; 20 mg/kg; iv; Male; F344
Rat [29] = assay: concentration in liver after dosing; settings: 3 h; dosed: Thiodiglycolic Acid; 20 mg/kg; iv; Female; Harlan Sprague Dawley
Rat [30] = assay: concentration in heart after dosing; settings: 4 h; dosed: Thiodiglycolic Acid; 20 mg/kg; iv; Male; Harlan Sprague Dawley
Rat [31] = assay: concentration in thymus after dosing; settings: 10 min; dosed: Thiodiglycolic Acid; 20 mg/kg; iv; Male; F344
Rat [32] = assay: concentration in plasma after dosing; settings: 9 h; dosed: Primidone; 30 mg/kg; oral; Female; F344
Rat [33] = assay: concentration in plasma after dosing; settings: 18 h; dosed: Primidone; 80 mg/kg; oral; Male; F344

SMILES: O=C(O)C(F)(F)C(F)(F)C(F)(F)C(F)(F)C(F)(F)C(F)(F)C(F)(F)C(F)(F)C(F)(F)F [Perfluorodecanoic acid]
concentration in plasma (Rat [1]; 5 min): 7.13 µg/mL
concentration in plasma (Rat [1]; 192 h): 3.04 µg/mL
concentration in plasma (Rat [2]; 5 min): 7.46 µg/mL
concentration in plasma (Rat [2]; 192 h): 3.42 µg/mL
concentration in plasma (Rat [2]; 2520 h): 0.283 µg/mL
concentration in plasma (Rat [3]; 2 h): 4.9 µg/mL
concentration in plasma (Rat [3]; 528 h): 2.05 µg/mL
concentration in plasma (Rat [3]; 3360 h): 0.516 µg/mL

SMILES: CCCCOC(=O)c1ccccc1C(=O)O [Mono-n-butyl phthalate]
concentration in plasma (Rat [4]): 20.5 µg/mL
concentration in plasma (Rat [5]): 1.89 µg/mL
concentration in plasma (Rat [6]): 16.8 µg/mL

SMILES: O=C(O)C(Cl)Cl [dichloroacetic acid]
concentration in plasma (Rat [7]): 13.8 µg/mL
concentration in plasma (Rat [8]; 20 min): 7.44 µg/mL
concentration in plasma (Rat [8]; 2 h): 1.06 µg/mL
concentration in plasma (Rat [9]; 10 min): 3.38 µg/mL
concentration in plasma (Rat [9]; 1.5 h): 3.32 µg/mL

concentration in plasma (Rat [10]): 3.83 µg/mL
concentration in plasma (Rat [11]; 1 h): 0.904 µg/mL
concentration in plasma (Rat [11]; 6 h): 0.2 µg/mL
concentration in plasma (Rat [12]; 2 h): 1.92 µg/mL
concentration in plasma (Rat [12]; 6 h): 0.999 µg/mL
SMILES: Cc1cccc(Nc2cc(Cl)nc(SCC(=O)O)n2)c1C

SMILES: O=C(O)C(Cl)(Cl)Cl [trichloroacetic acid]
concentration in blood (human; 0 h): 11.9 µg/mL
concentration in blood (human; 18 h): 32.6 µg/mL
concentration in blood (human; 24 h): 50.3 µg/mL
concentration in blood (human; 42 h): 32.2 µg/mL
concentration in blood (human; 48 h): 51.1 µg/mL
concentration in blood (human; 66 h): 51 µg/mL
concentration in blood (human; 72 h): 55.1 µg/mL
concentration in blood (human; 90 h): 49 µg/mL
concentration in blood (human; 96 h): 64.9 µg/mL
concentration in blood (human; 160 h): 28.9 µg/mL

SMILES: ClCCOCOCCCl [Bis 2-Chloroethoxy Methane]
concentration in heart (Rat [13]): 3630 ng/g
concentration in heart (Rat [14]): 401 ng/g
concentration in plasma (Rat [15]): 0.118 µg/mL
concentration in thymus (Rat [16]): 174 ng/g
concentration in thymus (Rat [17]): 448 ng/g
concentration in plasma (Rat [18]): 0.238 µg/mL
concentration in thymus (Rat [19]): 4150 ng/g
concentration in liver (Rat [20]): 3320 ng/g

concentration in liver (Rat [21]): 4040 ng/g
concentration in kidney (Rat [22]): 3400 ng/g
concentration in plasma (Rat [23]; 0.5 h): 5.95 µg/mL
concentration in plasma (Rat [23]; 9 h): 0.068 µg/mL
SMILES: OCCC(F)(F)C(F)(F)C(F)(F)C(F)(F)C(F)(F)C(F)(F)C(F)(F)C(F)(F)F [Fluorotelomer alcohol 8+2]

SMILES: O=C(O)CSCC(=O)O [Thiodiglycolic Acid]
concentration in heart (Rat [24]): 246 ng/g
concentration in heart (Rat [25]): 1640 ng/g
concentration in liver (Rat [26]): 162000 ng/g
concentration in liver (Rat [27]): 2190 ng/g
concentration in liver (Rat [28]): 160000 ng/g
concentration in liver (Rat [29]): 94200 ng/g
concentration in heart (Rat [30]): 989 ng/g
concentration in thymus (Rat [31]): 9340 ng/g

SMILES: CCC1(c2ccccc2)C(=O)NC(=O)NC1=O [Phenobarbital]
concentration in plasma (Rat [32]): 0.99 µg/mL
concentration in plasma (Rat [33]): 3.11 µg/mL
